Compound activity as filed in PubChem.
Apaf-1 act – activators of human Apaf-1 apoptosome; Apaf-1 apoptosome caspase-3 activation, DEVD-Rh110 fluorescence; active compounds read low; activity change, negative = activation, % at 20 µM; 0.31% of 330,000 active; AID 489031;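 active means activity change at or below -40% at 20 µM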
Target sequence (O14727 whole entry, looked up): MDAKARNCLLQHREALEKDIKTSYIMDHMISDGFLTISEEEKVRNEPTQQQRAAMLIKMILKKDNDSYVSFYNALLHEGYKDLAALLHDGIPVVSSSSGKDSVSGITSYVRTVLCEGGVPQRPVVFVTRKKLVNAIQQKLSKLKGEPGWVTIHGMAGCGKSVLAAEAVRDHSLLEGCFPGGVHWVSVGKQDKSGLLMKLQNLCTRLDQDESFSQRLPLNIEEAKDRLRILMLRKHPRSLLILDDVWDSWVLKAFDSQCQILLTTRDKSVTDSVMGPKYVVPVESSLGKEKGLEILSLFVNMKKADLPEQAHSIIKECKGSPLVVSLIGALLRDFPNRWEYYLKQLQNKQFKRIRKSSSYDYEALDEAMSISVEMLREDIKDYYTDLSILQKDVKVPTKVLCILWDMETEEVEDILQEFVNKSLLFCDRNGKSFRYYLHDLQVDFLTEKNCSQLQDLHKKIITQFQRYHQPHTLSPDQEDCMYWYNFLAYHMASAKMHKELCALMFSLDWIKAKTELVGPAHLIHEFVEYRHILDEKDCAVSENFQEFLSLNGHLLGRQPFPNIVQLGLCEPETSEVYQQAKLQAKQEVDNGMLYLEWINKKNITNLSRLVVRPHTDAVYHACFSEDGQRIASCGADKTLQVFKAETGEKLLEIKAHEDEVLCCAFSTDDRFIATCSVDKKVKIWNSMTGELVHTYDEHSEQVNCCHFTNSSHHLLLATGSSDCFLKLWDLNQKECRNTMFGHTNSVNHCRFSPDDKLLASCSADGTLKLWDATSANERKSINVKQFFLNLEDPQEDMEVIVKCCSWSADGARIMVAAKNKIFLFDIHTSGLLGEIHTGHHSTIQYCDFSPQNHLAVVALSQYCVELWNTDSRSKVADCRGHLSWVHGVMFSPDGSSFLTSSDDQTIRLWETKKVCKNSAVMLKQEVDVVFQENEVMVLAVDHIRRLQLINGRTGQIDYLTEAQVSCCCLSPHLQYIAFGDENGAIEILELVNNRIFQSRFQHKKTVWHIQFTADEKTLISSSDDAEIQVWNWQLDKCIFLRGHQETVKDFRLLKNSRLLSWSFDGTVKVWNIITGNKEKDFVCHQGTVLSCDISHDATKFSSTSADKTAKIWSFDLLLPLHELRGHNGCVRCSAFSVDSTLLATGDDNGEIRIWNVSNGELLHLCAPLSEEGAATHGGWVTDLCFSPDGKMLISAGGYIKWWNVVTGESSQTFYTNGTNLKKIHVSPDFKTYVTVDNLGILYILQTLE
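Material: biochemical Apaf-1 apoptosome reconstitution; Medium: 20 mM HEPES buffer, pH 7.5, containing CHAPS and BSA; Reagent: dATP, cytochrome c, and (Z-DEVD)2-Rh110 caspase-3 substrate; Times: 30 min preincubation, 50 min reaction, room temperature; Signal: Rh110 fluorescence, excitation 480 nm, emission 540 nm; Measure: Caspase-3 activity via Apaf-1.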
Rh110 act interf – Rh110 signal interference in Apaf-1 activator counter-screen; shares compounds with Apaf-1 act; Rh110 fluorescence interference, quenched caspase reaction, Ex480/Em540; fluorescence interference (activity change), % at 20 µM, hits read low; 980 tested, under 10 active; AID 504616;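 active means mean activity change at or below -40% when tested at 20 µM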
Apaf-1 act conf2 – confirmation of human Apaf-1 activators; activity change, negative = activation, % at 20 µM; reconstituted apoptosome caspase-3 activity, DEVD-Rh110 fluorescence; active compounds read low; AID 504617; shares compounds with Apaf-1 act; 5% of 980 active;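 active means mean activity change at or below -40%, meaning activation of 40% or more, at 20 µM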
The depositor's hits bear a star; nt = no result shown. The list is a sample of the results.

SMILES	Apaf-1 act	Rh110 act interf	Apaf-1 act conf2
CC(=O)Nc1ccc(S(=O)(=O)NC2=C(N3CCN(c4ccc(F)cc4)CC3)C(=O)c3ccccc3C2=O)cc1	64	nt	nt
CCC(C)NCCOCCOc1ccc(Br)cc1 (stereo unspecified)	-47*	2	11
CCOC(=O)c1c(C)oc2c1C(=O)c1ccccc1C2=O	69	nt	nt
C#CCOCCOCCOCCNc1nc(N2CCOCC2)nc(N2CCN(C(=O)[C@H](CCCCN)n3cc(CN)nn3)CC2)n1	49	nt	nt
CCOc1ccc(NS(=O)(=O)c2ccc(C(=O)N(CC)CC(=O)NCc3cccs3)cc2)cc1	61	nt	nt
CCOC(=O)c1c2c(n(C)c1C)C(=O)C(=O)c1ccc(Br)cc1-2	96	nt	nt
COCc1ccc(CN2CCC(C(=O)Nc3cccc(-c4cccc(Cl)c4)c3)CC2)o1	49	nt	nt
CCCCCN(C(=O)NC(=O)Nc1nncs1)S(C)(=O)=O	-46*	-2	7
CC(=O)Nc1ccc(S(=O)(=O)NC2=C(N3CCN(C)CC3)C(=O)c3ccccc3C2=O)cc1	60	nt	nt
C=C[C@H]1CN2CC[C@H]1C[C@@H]2[C@@H](O)c1ccnc2ccc(OC)cc12	-3	nt	nt
CCN(CC(=O)Nc1c(F)cccc1F)C(=O)CNC(=O)c1ccc2c(c1)OCO2	53	nt	nt
COC(CNC(=O)c1ccc2c3c(onc13)-c1ccccc1C2=O)OC	73	nt	nt
Cc1ccc(-c2ccc(/C=N/N=C3/NC(=O)C(CC(=O)O)S3)o2)c([N+](=O)[O-])c1 (stereo unspecified)	74	nt	nt
COc1ccc(Cn2nc(-c3ccccc3)c(N3CCCCC3)cc2=O)cc1	46	nt	nt
CC/C(=N/Nc1cccc(C)c1)c1cnnc(SC)n1	63	nt	nt
CC1=NN(c2ccc(Br)cc2)C(=O)/C1=C/c1ccc(-c2ccccc2C(=O)O)o1	78	nt	nt
Cc1cc(SCC(=O)OC(C)C(=O)N(C)c2ccccc2)nc2ccccc12 (stereo unspecified)	-324*	-1	8
CCCCCCNC(=O)N[C@@H](C(=O)NCCC[C@H]1CN2C(=NC[C@@H]2Cc2ccccc2)N1CCc1cccc(OC)c1)C(C)C	54	nt	nt
O=CNn1cnc2c(oc3nc(-c4ccccc4)cc(-c4ccco4)c32)c1=O	-116*	8	-5
CN1CCN(c2ccccc2NC(=O)c2ccc(-c3ccc(Cl)c(Cl)c3)o2)CC1	46	nt	nt
CCOC(=O)c1c(NC(=O)c2cccs2)sc(C)c1CC	51	nt	nt
NC(=O)N(CCC(=O)O)c1ccccc1	-47*	-12	-17
COc1cc(OC)c2c(-c3cccc(-c4ccc(CO)cc4)c3)cc(=O)oc2c1	42	nt	nt
C#CCOCCOCCOCCNc1nc(N2CCN(C(=O)CCCCCCCCCCNC(=O)[C@H]([C@@H](C)CC)n3cc(CCCCN=C(N)N)nn3)CC2)nc(N2CCN(C(=O)CCCCCCCCCCNC(=O)[C@H](CCCCN)n3cc(C[C@@H](C)CC)nn3)CC2)n1	55	nt	nt
Cc1ccc(-n2nc(C)c3c2OC(N)=C(C#N)C3c2ccoc2)cc1 (stereo unspecified)	81	nt	nt
SMILES	Apaf-1 act	Rh110 act interf	Apaf-1 act conf2
CN(C)CCCN(C(=O)c1ccc(C(=O)c2ccccc2)cc1)c1nc2cc3c(cc2s1)OCO3	60	nt	nt
O=C(CO/N=C/c1ccc(OC(F)F)cc1)NC1CCCC1	-453*	2	11
O=C(NCCCn1ccnc1)c1noc2c1CCc1ccccc1-2	47	nt	nt
O=C(/C=C/c1ccco1)c1ccc(NC(=O)C23CC4CC(CC(C4)C2)C3)cc1	45	nt	nt
N#Cc1c(N2CCCC(O)C2)nc(N)c2c(N)nc3c(c12)CC(=O)N3C12CC3CC(CC(C3)C1)C2 (stereo unspecified)	98	nt	nt
CCN(CC(=O)Nc1ccc2c(c1)OCCO2)S(=O)(=O)c1ccc(C)cc1	-78*	-6	11
CC1(C)S[C@@H]2[C@H](NC(=O)[C@H](N)c3ccccc3)C(=O)N2[C@H]1C(=O)O	-2	nt	nt
O=C1CC(CC(=O)N/N=C/c2ccccc2[N+](=O)[O-])=NN1	46	nt	nt
C[C@]12C=CC(=O)C=C1CC[C@@H]1C2=CC[C@]2(C)[C@@H](C(=O)CN3CCN(c4cc(N5CCCC5)nc(N5CCCC5)n4)CC3)CC[C@@H]12	87	nt	nt
O=C1C(Cl)=C(N2CCCCC2)C(=O)C(Cl)=C1c1cnc(N2CCCCC2)s1	48	nt	nt
Cc1c2ccccc2nc2c(F)c(NCCO)c(F)c(F)c12	54	nt	nt
COc1ccc(-c2oc3ccc(-c4cc(OC)c(OC)c(OC)c4)cc3c2-c2ccc(OC)cc2)cc1	-211*	6	1
COc1cc(Cn2c(N)c(C#N)c3nc4ccccc4nc32)cc(OC)c1	58	nt	nt
Cc1cc(=O)[nH]c(N/N=C/c2ccc(Cl)c([N+](=O)[O-])c2)n1	-73*	4	9
O=C(c1ccccc1)c1ccc(OCC(O)CNC2CCCc3ccccc32)cc1 (stereo unspecified)	52	nt	nt
O=C1NCN(c2ccccc2)C12CCN(CCCC(c1ccc(F)cc1)c1ccc(F)cc1)CC2	55	nt	nt
CCCN(CC(=O)Nc1ccccc1OC)C(=O)CSc1ccc(Br)cc1C	57	nt	nt
Cc1cc(OCc2nn[nH]n2)c2c(C)c(Cc3ccccc3)c(=O)oc2c1	-45*	3	17
CCN(CC)c1nc(OCCNC(=O)Nc2ccccc2)nc(N(CC)CC)n1	-52*	-2	17
Oc1ccc2ccccc2c1CN1CCN(c2ccccc2F)CC1	-319*	-3	6
O=[N+]([O-])c1cccc(C=Nc2cccc3ccccc23)c1O	93	nt	nt
COc1ccc(O)c(N)c1	76	nt	nt
COc1ccc(Nc2ccc3c(c2)=NC2(CCCCC2)[N+]=3[O-])cc1	80	nt	nt
Cc1cccc(NC2=C(NCCO)C(=O)c3ccccc3C2=O)c1	56	nt	nt
COc1ccc(-n2c(NC(=O)c3ccco3)c(C#N)c3nc4ccccc4nc32)cc1	96	nt	nt
SMILES	Apaf-1 act	Rh110 act interf	Apaf-1 act conf2
CN(C)c1ccc(C(=S)N2CCCCC2)cc1	-335*	-3	2
Oc1ccc(C[C@H]2CNCCN2CCCCC2CCCCC2)cc1	41	nt	nt
N#CC1=C(N)Oc2n[nH]c(-c3cccs3)c2C1c1ccsc1 (stereo unspecified)	83	nt	nt
COc1ccc(CNC(=O)CNS(=O)(=O)c2ccc(Cl)cc2)cc1	-177*	7	14
CC(C)=C1C2C=CC1C1C(=O)N(c3ccc4c(c3)OCO4)C(=O)C21 (stereo unspecified)	-71*	1	10
N#C/C(=C/c1ccc(N2CCOCC2)o1)c1ccc(Br)cc1	-109*	-2	19
